Source: PubChem BioAssay (several laboratories)
ABHD5-PLIN5 inh: ABHD5-PLIN5 interaction inhibitors, primary screen, cell lysate, split luciferase complementation, luminescence; Split G. princeps luciferase complementation, 4 h; inhibition, % at 4 µM; actives 0.78% (n = 360,000);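 active = inhibition above the mean inhibition across every tested compound plus 3 SD, cut at about 22% in these data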
Exocytosis inh: LAMP-1 surface exposure blockers, TALL-104 cells – cell-based, flow cytometry, MLPCN library, primary screen. TALL-104 LAMP-1 surface exposure; cells stimulated with thapsigargin and PMA. inhibition, % at 10 µM. actives 0.66% (n = 360,000);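 active = inhibition above about 55%, limit read from the data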
UPR XBP1 act: activators of adaptive XBP1 UPR arm, primary screen, cell-based, CHO-XBP1 luciferase reporter, luminescence, uHTS. IRE1-XBP1 UPR activation; percent of tunicamycin response, DMSO as zero. activation, % at 20 µM. actives 0.33% (n = 330,000). AID 463104, 2010;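 active = versus positive control, 20 µM dose yields 30% or more activation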
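Signal: luciferase luminescence; Assay system: CHO-XBP1 luciferase reporter cells; Amount: one thousand reporter cells per well; Dosing: 20 µM single concentration, DMSO 1%; Benchmarks: high control tunicamycin 10 µg/mL final, low control DMSO vehicle only; Schedule: 6 h compound exposure at 37 °C, 5% CO2; Evaluation: percent activation relative to tunicamycin reference.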
Mdm2 MdmX PPI: inhibitors of human Mdm2-MdmX association, primary screen, cell-based, luminescence, split luciferase, SaOS-2, uHTS | inhibition, % at 8 µM | AID 485346, 2010 | Protein Mdm4 (Homo sapiens) + E3 ubiquitin-protein ligase Mdm2 (Homo sapiens), … | actives 3% (n = 330,000) | SaOS-2 split-luciferase Mdm2/MdmX complementation;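 active = inhibition of at least 50% at 8 µM in the primary screen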
CHOP UPR activ: activators of apoptotic CHOP UPR arm, primary screen, cell-based, CHO-CHOP luciferase reporter, luminescence, uHTS; UPR activation; percent of tunicamycin response over DMSO baseline; actives 0.34% (n = 330,000); activation, % at 10 µM;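 active = at 10 µM dose, activation of 40% or more, normalized to positive control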
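System: CHO-CHOP luciferase reporter cell line; amount: 500 cells/well; buffer or medium: F12 medium containing 10% fetal bovine serum; incubation: 6 h compound exposure at 37 °C after overnight seeding; measured by: luciferase luminescence after 10 min with Steady-Glo reagent; evaluation: % reporter activation, DMSO baseline versus tunicamycin full activation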
Mdm2-MdmX conf: Mdm2-MdmX complex disruptors, retested hits, confirmation, luminescence, single concentration. shares compounds with Mdm2 MdmX PPI. Mdm2-MdmX binding, luminescent assay. inhibition, % at 8 µM. actives 55% (n = 10,000); in the data active = inhibition above about 40%
FLuc counter: full-length luciferase signal inhibition, confirmation, counter-screen for Mdm2/MdmX interaction inhibitor project, cell-based, single concentration, SaOS-2; shares compounds with Mdm2 MdmX PPI; SaOS-2 full-length luciferase counterscreen, luminescence; inhibition, % at 8 µM; actives 77% (n = 6,200);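 active = mean inhibition at 8 µM reaching about 37%, which flags the compound as non-specific, limit read from the data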;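 also: p53-null SaOS-2 cells with luciferase driven by a doxycycline-inducible promoter; compound on cells about two nights before reading with doxycycline added after day one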
A number is an active result; 0 = inactive; - = no result given; ! = not confirmed by another sample. Compounds with a hit are over-represented: about 4% of the library has one in this group of screens.

SMILES	ABHD5-PLIN5 inh	Exocytosis inh	UPR XBP1 act	Mdm2 MdmX PPI	CHOP UPR activ	Mdm2-MdmX conf	FLuc counter
Cc1ccc(C(=O)Nc2nc(-c3ccccn3)cs2)o1	0	0	0	73.7	0	56.4	40.0
Cc1ccc(C)c(-c2nnc(NC(=O)Cc3ccc(F)cc3)o2)c1	0	0	0	51.9	0	0	-
Cc1nn(C(C)C)c(C)c1CN1CCC(C(=O)Nc2cccc(-c3cccc(F)c3)c2)CC1	0	0	0	78	0	52	62
COc1ccccc1N1CCN(C(=O)/C=C/c2cccc([N+](=O)[O-])c2)CC1	0	0	0	0	0	-	-
Oc1ccc(-c2cc(-c3ccc(O)cc3)nc(-c3ccccc3)n2)cc1	0	0	0	83	0	0	-
COc1cc(Cl)cc2c1Sc1ccccc1/C2=C/CCN(C)C	0	0	0	69	0	0	-
O=c1c2c3c(sc2n(CCN2CCCCC2)c(=O)n1Cc1ccco1)CCCCC3	0	0	0	0	0	-	-
COc1ccc(-c2cc(C(=O)NCc3cccc(Cl)c3)[nH]n2)c(C)c1	0	0	-	-	-	-	-
COc1ccccc1-n1c(-c2ccccc2)c[n+]2c1CCc1ccccc1-2	0	0	0	61	0	48!	52!
Cn1cc(/C=C2\SC(=S)N(N3CCOCC3)C2=O)c2ccccc21	0	0	0	50	0	0	-
NCC12CC3CC(C1)CC(c1ccc(Cl)cc1)(C3)C2	0	0	0	96	0	0	-
COc1ccccc1C(=O)NC(=Nc1nc2ccccc2o1)NC(=O)c1ccccc1OC	0	0	0	88	0	55	88
CCOC(=O)C(=Cc1ccc(Br)cc1)C(=O)OCC	0	0	-	-	-	-	-
c1ccc(C2CC(c3ccccc3)n3c(nc4ccccc43)N2)cc1 (centres undefined)	0	0	0	63	0	40	48
CCC(C)(C)c1ccc(OCCCC[n+]2cccc(C)c2C)c(C(C)(C)CC)c1	0	0	0	100	0	98	53
COc1ccc(NC(=O)CSc2ncnc3c2sc2ccccc23)c(OC)c1	0	0	0	88.3	0	0	-
NS(=O)(=O)c1ccc(NC2=CC(=O)C(=O)c3ccccc32)cc1	0	0	0	0	0	-	-
O=C(COC(=O)c1cc(-c2cccs2)nc2ccccc12)NCc1ccco1	0	0	0	0	0	-	-
O=C(Nc1cccc(C(F)(F)F)c1)Nc1ccc(N2CCCC2)c(S(=O)(=O)Nc2ccccc2Cl)c1	0	0	0	99.1	0	97.3	56.9
CCOC(=O)N1CCC(NC(=O)Cn2nc(-c3ccccc3)ccc2=O)CC1	0	0	0	0	0	-	-
Cc1cc(C(=O)Nc2nc(-c3ccccn3)cs2)ccc1[N+](=O)[O-]	0	0	0	63.3	0	64.2	40.3
CCN(CC)C(=O)[C@H]1C[C@H](CC(=O)NC/C=C(\C)CCC=C(C)C)C(=O)N2CCc3c([nH]c4ccc(Cl)cc34)[C@]12C	0	0	0	0	0	-	-
O=C(CCCl)Nc1nc2c(s1)CCc1ccccc1-2	0	0	0	68	0	62	0
Cc1cc(C)c2nc(C(F)(F)F)c(C#N)c(N)c2c1	0	0	0	71	0	86	55
Cc1ccc(NC(=O)CN(C)C(=O)CSc2nnc(NC(C)C)s2)cc1	0	0	0	0	0	-	-
O=C(COc1cc(O)c2c(=O)cc(-c3ccccc3)oc2c1)c1ccccc1	0	0	0	0	0	-	-
